Converted amounts (≈) assume the structure as drawn.
These compounds were tested on Human alphaherpesvirus 1 (assay: Antiviral activity against herpes simplex virus type 1 (HSV-1) determined in baby hamster kidney cells). Conditions: not given.
Format: functional
Summary of the method: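 Microplaque reduction with HSV-1 strain S3. Serial 0.5 log virus dilutions were inoculated onto baby hamster kidney cell monolayers in microtiter plates for infectivity end-point titration. Compound was present in the overlay (Dulbecco-modified Eagle MEM, 10% donor calf serum, 0.5% carboxymethylcellulose). MIC was the lowest concentration that cut the virus infectivity end point by at least 1 log versus the untreated control.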
Work on `O=c1[nH]c(=O)n([C@H]2C[C@H](O)[C@@H](CO)O2)cc1/C=C/Br` (stereo in doubt; 4) [BRIVUDINE] yielded an MIC of 0.1 µg/mL (≈ 0.3 µM). `O=c1[nH]c(=O)n([C@H]2C[C@H](O)[C@@H](CO)O2)cc1/C=C/Br` (stereo in doubt; 2) [BRIVUDINE] showed an MIC of 0.005 µg/mL (≈ 0.015 µM).

Same assay, conditions: Human alphaherpesvirus 1; read-out: MIC
`CC(C)=Cc1cn([C@H]2C[C@H](O)[C@@H](CO)O2)c(=O)[nH]c1=O` was tested, and the MIC was > 50 µg/mL. For `C=CCc1cn([C@H]2C[C@H](O)[C@@H](CO)O2)c(=O)[nH]c1=O`, the MIC was 100 µg/mL (≈ 373 µM). With `C/C=C\c1cn([C@H]2C[C@H](O)[C@@H](CO)O2)c(=O)[nH]c1=O` the MIC was 100 µg/mL (≈ 373 µM). `CS/C=C/c1cn([C@H]2C[C@H](O)[C@@H](CO)O2)c(=O)[nH]c1=O` showed an MIC of 0.5 µg/mL (≈ 1.66 µM). In the case of `C/C(=C\Br)c1cn([C@H]2C[C@H](O)[C@@H](CO)O2)c(=O)[nH]c1=O`, the MIC is reported as 0.1 µg/mL (≈ 0.288 µM). With `CC/C=C/c1cn([C@H]2C[C@H](O)[C@@H](CO)O2)c(=O)[nH]c1=O` the MIC was 0.5 µg/mL (≈ 1.77 µM). `COC(=O)/C(C)=C/c1cn([C@H]2C[C@H](O)[C@@H](CO)O2)c(=O)[nH]c1=O` was tested, and the MIC was > 100 µg/mL. For `C/C=C(/C)c1cn([C@H]2C[C@H](O)[C@@H](CO)O2)c(=O)[nH]c1=O`, the MIC was > 100 µg/mL. For `CCCC/C=C/c1cn([C@H]2C[C@H](O)[C@@H](CO)O2)c(=O)[nH]c1=O`, the MIC was > 100 µg/mL. `C/C=C/c1cn([C@H]2C[C@H](O)[C@@H](CO)O2)c(=O)[nH]c1=O` was tested, and the MIC was 0.5 µg/mL (≈ 1.86 µM). In the case of `CC(C)(C)/C=C/c1cn([C@H]2C[C@H](O)[C@@H](CO)O2)c(=O)[nH]c1=O`, the MIC is reported as > 10 µg/mL. Work on `CCC#Cc1cn([C@H]2C[C@H](O)[C@@H](CO)O2)c(=O)[nH]c1=O` yielded an MIC of 10 µg/mL (≈ 35.7 µM). `O=c1[nH]c(=O)n([C@H]2C[C@H](O)[C@@H](CO)O2)cc1C=C(Br)Br` was tested, and the MIC was 0.1 µg/mL (≈ 0.243 µM). With `C/C(Br)=C/c1cn([C@H]2C[C@H](O)[C@@H](CO)O2)c(=O)[nH]c1=O.C/C(Br)=C\c1cn([C@H]2C[C@H](O)[C@@H](CO)O2)c(=O)[nH]c1=O` the MIC was 1 µg/mL. With `CCC/C=C/c1cn([C@H]2C[C@H](O)[C@@H](CO)O2)c(=O)[nH]c1=O` the MIC was > 100 µg/mL. For `CCCCc1cn([C@H]2C[C@H](O)[C@@H](CO)O2)c(=O)[nH]c1=O`, the MIC was 10 µg/mL (≈ 35.2 µM). In the case of `COC(=O)/C=C/c1cn([C@H]2C[C@H](O)[C@@H](CO)O2)c(=O)[nH]c1=O`, the MIC is reported as 10 µg/mL (≈ 32 µM). Work on `C/C=C/c1cn([C@H]2C[C@H](O)[C@@H](CO)O2)c(=O)[nH]c1=S` yielded an MIC of 100 µg/mL (≈ 352 µM). `C/C=C\c1cn([C@H]2C[C@H](O)[C@@H](CO)O2)c(=O)nc1N` was tested, and the MIC was > 100 µg/mL. In the case of `C=C(Cl)Cc1cn([C@H]2C[C@H](O)[C@@H](CO)O2)c(=O)[nH]c1=O`, the MIC is reported as 50 µg/mL (≈ 165 µM). For `COC(=O)/C=C(\C)c1cn([C@H]2C[C@H](O)[C@@H](CO)O2)c(=O)[nH]c1=O`, the MIC was > 100 µg/mL. `C/C(=C\Cl)c1cn([C@H]2C[C@H](O)[C@@H](CO)O2)c(=O)[nH]c1=O` was tested, and the MIC was > 100 µg/mL. `C/C=C(\C)c1cn([C@H]2C[C@H](O)[C@@H](CO)O2)c(=O)[nH]c1=O` gave an MIC of 50 µg/mL (≈ 177 µM). With `C/C=C/c1cn([C@H]2C[C@H](O)[C@@H](CO)O2)c(=O)nc1N` the MIC was 50 µg/mL (≈ 187 µM). For `C/C=C/Cc1cn([C@H]2C[C@H](O)[C@@H](CO)O2)c(=O)[nH]c1=O.C/C=C\Cc1cn([C@H]2C[C@H](O)[C@@H](CO)O2)c(=O)[nH]c1=O`, the MIC was 10 µg/mL. In the case of `COC(=O)/C=C/C=C/c1cn([C@H]2C[C@H](O)[C@@H](CO)O2)c(=O)[nH]c1=O`, the MIC is reported as > 100 µg/mL. `N#C/C=C/c1cn([C@H]2C[C@H](O)[C@@H](CO)O2)c(=O)[nH]c1=O` was tested, and the MIC was > 25 µg/mL. Work on `CC#Cc1cn([C@H]2C[C@H](O)[C@@H](CO)O2)c(=O)[nH]c1=O` yielded an MIC of 1 µg/mL (≈ 3.76 µM).

From ChEMBL document CHEMBL1122499, “Structural requirements of olefinic 5-substituted deoxyuridines for antiherpes activity” (1983)
